Screening data from PubChem.
Hits are enriched below; roughly 1.6% of the tested compounds scored in any of these assays.
PfGluPho inh: PfG6PD enzyme inhibitors, primary screen, biochemical, fluorescence intensity, uHTS; AID 504690, 2011; inhibition, % at 20 µM; PfGluPho enzyme, NADPH resazurin-diaphorase fluorescence; 350,000 compounds, 0.78% hits; glucose-6-phosphate dehydrogenase-6-phosphogluconolactonase (Plasmodium falciparum 3D7);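 active = inhibition reaching at least a set limit at 20 µM in the primary screen, cut at about 59% in these data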;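 note: 0% = DMSO wells with substrate and 100% = DMSO wells lacking glucose-6-phosphate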
ATG4B inh: ATG4B protease inhibitors, primary screen, biochemical, fluorescence, uHTS; inhibition, % at 8.33 µM; 340,000 compounds, 0.51% hits; Cysteine protease ATG4B (Homo sapiens), Q9Y4P1; AID 504462, 2011; ATG4B cleavage of LC3-PLA2, NBD-HPC fluorescence, 1 h; in the data active = inhibition above about 40%
HKDC1 inh: HKDC1 hexokinase inhibitors, primary screen, biochemical, fluorescence, uHTS; Q2TB90; recombinant HKDC1, G6PDH/diaphorase resazurin coupled fluorescence; inhibition, % at 20 µM; 340,000 compounds, 0.16% hits;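 active = inhibition above about 35% when tested at 20 µM, limit read from the data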;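 note: plate controls were DMSO wells with enzyme for no effect and DMSO wells lacking enzyme for full effect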
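Material – in-house recombinant HK5 (HKDC1) enzyme · Quantity – HKDC1 at 5 µg/mL · Buffer or medium – pH 8.0 Tris buffer with 10 mM MgCl2 · Reagent – glucose with 1 mM ATP · Dosing – single 20 µM dose · Times – reaction time 90 min, room temperature, protected from light · Technique – resorufin fluorescence at 613 nm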
PKA-R2B act: activators of PKA-R2B holoenzyme, primary screen, biochemical, fluorescence polarization, Cy5-IP20, human; cAMP-dependent protein kinase catalytic subunit beta (Homo sapiens) + cAMP-dependent …; PKA-R2B holoenzyme dissociation; R2B truncated from residue 108, S112A mutant; 0% DMSO only, 100% 113 µM cGMP; 340,000 compounds, 0.079% hits; activation, % at 11.4 µM;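 active = activation above a cutoff set at the mean over all compounds plus 3 SD, cut at about 18% in these data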;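 note: higher means more holoenzyme dissociation and a rise in polarization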
Target sequence (P31323 whole entry, looked up, other chains not shown, the tested form may be a part): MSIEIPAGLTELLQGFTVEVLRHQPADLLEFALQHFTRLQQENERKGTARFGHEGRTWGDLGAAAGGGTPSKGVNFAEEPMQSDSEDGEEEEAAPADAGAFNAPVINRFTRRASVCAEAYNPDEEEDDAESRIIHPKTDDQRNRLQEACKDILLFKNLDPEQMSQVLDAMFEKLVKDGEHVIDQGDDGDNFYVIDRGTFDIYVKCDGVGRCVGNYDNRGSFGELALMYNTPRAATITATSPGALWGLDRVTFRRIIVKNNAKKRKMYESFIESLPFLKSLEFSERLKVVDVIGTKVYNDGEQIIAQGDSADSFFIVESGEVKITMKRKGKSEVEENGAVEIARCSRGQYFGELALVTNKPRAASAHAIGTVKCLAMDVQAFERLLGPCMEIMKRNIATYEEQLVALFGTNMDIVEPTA
PKA-R1A activ: activators of PKA-R1A holoenzyme, primary screen, biochemical, fluorescence polarization, Cy5-IP20, bovine R1A, mouse PKAc. activation, % at 11.4 µM. 340,000 compounds, 0.083% hits. cAMP-dependent protein kinase type I-alpha regulatory subunit (Bos taurus) + …. PKA-R1A dissociation; scaled: DMSO 0%, 113 µM cGMP 100%;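 active = percent activation above the mean of all tested compounds plus 3 SD, cut at about 19% in these data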;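 note: higher means more PKAc released from R1A so a rise in polarization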
T cell HTS: modulators of CD8 T cell-vesicle binding, primary screen, mouse 2C CD8+ T cells, flow cytometry. 2C CD8+ T cell-vesicle binding; active compounds read low. response (vesicle binding), % at 7 µM. 330,000 compounds, 0.068% hits. AID 2052, 2009;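 active = response, share of CD8 T cells binding vesicles, and their 90th percentile fluorescence all below set limits, cut at about 80% in these data, passing the limit was not always enough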;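 note: values below 100% mean blocked vesicle binding to the CD8+ T cells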
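Incubation: binding step 1.5 h, 37 °C, antibody labelling 20 min, ice; system: murine 2C transgenic CD8+ T lymphocytes; technique: cytometric PE anti-B7-1 and Alexa647 anti-CD8 signals after 1% paraformaldehyde fixation; also added: QL9-charged Drosophila Ld/ICAM-1/B7-1 vesicles; control set: naked versus QL9-loaded vesicles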
ATG4B confirm: ATG4B protease inhibitors, retest, confirmation, biochemical, fluorescence, single concentration; inhibition, % at 8.33 µM; shares compounds with ATG4B inh; 320 compounds, 92% hits; ATG4B protease fluorescent substrate cleavage assay; in the data active = inhibition above about 39%
PLA2 counter: PLA2 enzyme inhibition, counter-screen for ATG4B inhibitor project, biochemical, single concentration, uHTS hits | shares compounds with ATG4B inh | 1,600 compounds, 66% hits | purified PLA2, NBD-C6-HPC fluorescence, 45 min | inhibition, % at 8.33 µM; in the data active = inhibition above about 50%
Target sequence (P04054 whole entry, looked up): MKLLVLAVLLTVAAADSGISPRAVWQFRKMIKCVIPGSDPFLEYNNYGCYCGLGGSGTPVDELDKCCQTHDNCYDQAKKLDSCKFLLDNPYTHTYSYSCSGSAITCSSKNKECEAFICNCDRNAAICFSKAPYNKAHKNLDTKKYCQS
Numbers without * were called inactive; x = no result given.

SMILES | PfGluPho inh | ATG4B inh | HKDC1 inh | PKA-R2B act | PKA-R1A activ | T cell HTS | PLA2 counter | others
O=C(NCc1ccc(F)cc1)c1ccccc1OCc1ccccc1 | 24.2 | 47.2* | 9.8 | -14.9 | -0.6 | 327.9 | 52.0*
CCN(Cc1ccccc1)S(=O)(=O)c1ccc(C(=O)N(CCCN(C)C)c2nc3c(C)c(C)ccc3s2)cc1 | -9.7 | 40.4* | -2.8 | -12.2 | -7.4 | 261.5 | 50.4*
CCCC(C)C(=O)Nc1cc(S(=O)(=O)N2CCCCC2)ccc1N1CCOCC1 (stereo not drawn) | 1.8 | 4.8 | -1.1 | -4.1 | -15.8 | 464.2 | x
CSc1ccc(CNC(=O)C2CCC(=O)N(CCc3cccc(F)c3)C2)cc1 (stereo not drawn) | -14.0 | 1.7 | 5.1 | 9.3 | 1.5 | 195.4 | x
Cc1ccc(-n2c(SCC(=O)N/N=C/c3c(C)nn(-c4ccccc4)c3C)nc3ccccc3c2=O)cc1 | -0.3 | 40.1* | -2.0 | -9.2 | -21.9 | 251.7 | -3.9 | ATG4B confirm=77.6*
O=C(Nc1c(F)c(F)c(F)c(F)c1F)c1ccc(Br)o1 | 0.5 | x | x | 2.8 | 1.6 | x | x
COC(=O)c1ccc(CSc2nc3ccccc3c(=O)n2-c2ccccc2)o1 | -7.8 | 65.3* | -6.4 | -5.7 | -0.3 | 319.5 | 73.3*
COc1c(Br)cc(C(N)=O)cc1OCc1ccccc1 | 0.7 | 66.6* | -5.3 | 3.1 | 1.0 | 294.6 | 72.3*
O=C(/C=C/c1ccc(OCCCF)cc1)NCc1cccc(Cl)c1 | -2.1 | 45.0* | -1.4 | -7.9 | -9.4 | 442.5 | 49.4
Cc1ccc(C)c(N2CCN(C(=O)CCCn3c(=S)[nH]c4cc5c(cc4c3=O)OCO5)CC2)c1 | -14.1 | 51.8* | -0.8 | 12.2 | 7.6 | 119.8 | 62.5*
Cc1sc2nc(C3CC3)nc(N3CCN(C(=O)c4ccc(F)cc4)CC3)c2c1C | -1.6 | 62.4* | 2.4 | -0.9 | -4.8 | 230.1 | 77.8*
CCOc1cc(N2CCOCC2)c(OCC)cc1NC(=O)C(NC(=O)c1c(F)cccc1F)C(C)C (stereo not drawn) | 8.1 | -3.4 | -2.4 | -1.1 | 1.7 | x | x
O=C(O)c1ccccc1NC(c1ccccc1)c1ccc(Cl)cc1 (stereo not drawn) | -16.9 | 85.0* | 10.9 | 6.8 | -13.0 | 278.1 | 86.9*
O=C(Nc1ccc2c(c1)OCCO2)N1CCN(c2ccc(F)cc2)CC1 | -1.5 | 0.0 | -1.6 | 5.1 | 0.9 | 496.4 | x
Nc1ccc(C(=O)N/N=C/c2cccc(Oc3ccccc3)c2)cc1 | 21.0 | -13.3 | -0.8 | 1.9 | 6.9 | 291.5 | x
COc1ccccc1NCC(=O)N/N=C/c1c(O)ccc2ccccc12 | -28.0 | 0.5 | 8.4 | -2.6 | 1.2 | 182.0 | x
CN1CCc2c(sc(/N=C/c3c[nH]c4ccccc34)c2C#N)C1 | 28.7 | -14.8 | 4.3 | x | x | 544.2 | x
COc1ccc(NC(=O)CN(C)C(=O)c2ccc(NS(=O)(=O)c3ccc4[nH]c(=O)[nH]c4c3)cc2)cc1 | -29.1 | 1.2 | -0.7 | -9.6 | -13.6 | 189.1 | x
O=C(COc1ccc2ccc(=O)oc2c1)Nc1cccc(S(=O)(=O)N2CCCCC2)c1 | -5.0 | -25.8 | -3.6 | 8.3 | 9.4 | 254.8 | x
Cn1nccc1C(=O)N1CCCC(N2CCN(Cc3ccc4c(c3)OCO4)CC2)C1 (stereo not drawn) | -15.8 | 9.5 | 2.6 | 5.3 | 11.0 | 289.9 | x
COc1ccc(C(C)=O)cc1CSc1nc2ccccc2c(=O)n1-c1cccc(C)c1 | -5.2 | 79.1* | -7.1 | 2.1 | -8.4 | 225.4 | 32.7 | ATG4B confirm=49.5*
Cc1cc(NS(=O)(=O)c2ccc(Nc3nc(-c4ccc(C)c(C)c4)cs3)cc2)no1 | -16.4 | 44.0* | -7.0 | -6.0 | -1.4 | 624.3 | 38.2 | ATG4B confirm=70.6*
CCCN(CC1CC1)C(=O)CSc1ncnc2sc(C)c(C)c12 | 2.5 | 52.9* | 0.5 | 6.2 | 4.7 | 252.7 | 56.3*
S=C(NCc1cccs1)Nc1cccc(Cl)c1Cl | 3.2 | 51.5* | -9.2 | -10.8 | -7.0 | 303.7 | 52.5*
O=c1sc2ccccc2c(=O)n1Cc1ccccc1F | 1.8 | 5.9 | 1.0 | 8.3 | 8.7 | 179.5 | x
SMILES | PfGluPho inh | ATG4B inh | HKDC1 inh | PKA-R2B act | PKA-R1A activ | T cell HTS | PLA2 counter | others
CCC(C)N(C(=O)COc1ccc(Br)cc1C=O)C1CCS(=O)(=O)C1 (stereo not drawn) | 8.0 | 42.2* | -4.7 | -0.6 | -0.5 | 329.6 | 47.7 | ATG4B confirm=57.1*
O=S(=O)(c1ccccc1Br)N(Cc1ccccc1)CC(O)COCc1ccccc1 (stereo not drawn) | 9.7 | 9.5 | -2.0 | -3.9 | 4.6 | x | x
COc1ccccc1C(=O)NC1CCCCCCC1 | 3.4 | -7.0 | 1.1 | 4.1 | -10.7 | 347.1 | x
COC(=O)/C=C1\SC(=Nc2ccc(Cl)c(Cl)c2)NC1=O | -24.2 | 79.0* | 5.8 | -2.8 | 2.6 | 228.3 | 28.0 | ATG4B confirm=79.2*
CCN1C(=O)C(C(=O)Nc2ccc(OC)cc2)C2CC1(C)Oc1ccccc12 (stereo not drawn) | 20.7 | 4.8 | 1.9 | -20.8 | -15.5 | 248.8 | x
COc1ccc(/C=C2/Sc3ccc(C(=O)N4CCc5ccccc5C4)cc3NC2=O)cc1 | 14.5 | 69.4* | -6.5 | -6.8 | 5.0 | 269.7 | 82.2*
O=C1NC(c2cccc3ccccc23)Nc2ccc(Cl)cc21 (stereo not drawn) | 13.6 | 43.4* | 1.4 | -2.4 | -8.2 | x | 58.7*
COc1ccc(OC)c(-c2csc(NC(=O)c3ccccc3F)n2)c1 | -4.2 | 16.9 | 8.8 | -12.0 | 0.1 | 290.9 | x
COCCOc1ccc(C(F)(F)F)cc1NC(=O)CN1C(=O)NC2(CCc3ccccc32)C1=O (stereo not drawn) | 19.4 | 98.5* | 3.1 | -4.8 | -3.8 | 325.7 | 4.3
Cn1c(Cc2cccs2)nnc1SCC(=O)Nc1ccc(C(N)=O)cc1 | -6.9 | 0.9 | -4.1 | -9.0 | -7.6 | 288.8 | x
